How the values were obtained:
Assay type in all cases: biochemical
[1] = target: T1, hMAGL (Homo sapiens, UniProt Q99685); experiment: natural substrate-based fluorescence assay MAGL; conditions: 10 μM
T1 sequence (Q99685 1-303): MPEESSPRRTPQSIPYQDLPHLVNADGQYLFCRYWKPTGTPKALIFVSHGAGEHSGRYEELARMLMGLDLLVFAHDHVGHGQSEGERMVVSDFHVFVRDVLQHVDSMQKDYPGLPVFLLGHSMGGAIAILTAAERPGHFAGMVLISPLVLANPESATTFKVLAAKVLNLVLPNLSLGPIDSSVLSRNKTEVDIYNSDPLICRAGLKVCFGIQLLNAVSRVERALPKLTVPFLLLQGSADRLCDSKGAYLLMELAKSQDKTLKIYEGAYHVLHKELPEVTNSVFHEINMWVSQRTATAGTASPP

[2] = target: hNAPE-PLD (Homo sapiens, UniProt Q6IQ20); experiment: NAPE-PLD surrogate substrate; conditions: 10 μM
[3] = target: T2, PLAAT5 (Homo sapiens, UniProt Q96KN8)
T2 sequence (Q96KN8 1-279): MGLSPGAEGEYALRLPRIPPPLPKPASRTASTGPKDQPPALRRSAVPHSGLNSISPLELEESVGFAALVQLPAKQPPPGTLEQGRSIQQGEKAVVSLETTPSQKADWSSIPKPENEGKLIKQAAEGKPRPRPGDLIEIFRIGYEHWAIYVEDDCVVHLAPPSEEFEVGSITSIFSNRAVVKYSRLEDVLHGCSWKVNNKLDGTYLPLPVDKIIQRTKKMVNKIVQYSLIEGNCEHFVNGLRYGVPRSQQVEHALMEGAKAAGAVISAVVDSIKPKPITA
Method in brief: (§1)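 Human PLAAT cDNA (C-terminal FLAG, pcDNA3.1) was PEI-transfected into HEK293T; cytosol came from a 100,000g spin. Cytosol was preincubated with test compound (30 min, rt), then MB064 (20 min, rt). Conditions: PLAAT2 0.25 μg/μL, 250 nM; PLAAT3 0.5 μg/μL, 250 nM; PLAAT4/5 1 μg/μL, 500 nM. In-gel fluorescence was normalized to Coomassie, in triplicate. Single-concentration screen or IC50 from dose–response curves.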

[4] = target: T3, PLAAT4 (Homo sapiens, UniProt Q9UL19)
T3 sequence (Q9UL19 1-164): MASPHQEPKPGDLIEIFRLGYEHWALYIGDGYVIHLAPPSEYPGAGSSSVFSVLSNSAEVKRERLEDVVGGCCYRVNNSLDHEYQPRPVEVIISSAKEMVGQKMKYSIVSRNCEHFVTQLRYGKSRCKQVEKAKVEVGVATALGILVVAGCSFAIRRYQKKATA
Method in brief: as §1

[5] = target: T4, mFAAH (Mus musculus, UniProt O08914); experiment: gel-based ABPP, mouse brain membrane proteome; conditions: 10 μM
T4 sequence (O08914 1-579): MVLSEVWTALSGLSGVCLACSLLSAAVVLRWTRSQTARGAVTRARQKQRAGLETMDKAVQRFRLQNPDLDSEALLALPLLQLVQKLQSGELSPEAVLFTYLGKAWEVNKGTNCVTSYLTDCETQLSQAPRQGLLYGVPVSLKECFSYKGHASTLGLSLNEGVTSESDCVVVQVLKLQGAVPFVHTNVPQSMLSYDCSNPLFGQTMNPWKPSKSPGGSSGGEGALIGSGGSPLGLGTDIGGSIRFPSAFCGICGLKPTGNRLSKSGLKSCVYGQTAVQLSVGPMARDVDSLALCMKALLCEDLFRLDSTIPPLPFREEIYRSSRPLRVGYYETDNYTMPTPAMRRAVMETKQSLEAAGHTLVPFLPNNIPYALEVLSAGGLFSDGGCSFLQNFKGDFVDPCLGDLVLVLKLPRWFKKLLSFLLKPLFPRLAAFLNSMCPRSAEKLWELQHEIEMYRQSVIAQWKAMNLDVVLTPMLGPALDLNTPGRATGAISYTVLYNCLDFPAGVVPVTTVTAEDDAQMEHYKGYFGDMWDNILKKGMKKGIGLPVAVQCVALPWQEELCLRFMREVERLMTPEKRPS
Method in brief: (§2)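 Mouse brain was dounce-homogenized in 20 mM HEPES pH 7.2 with DTT, MgCl2 and benzonase. The membrane pellet from ultracentrifugation (100,000g, 45 min, 4 °C) was used at 2 μg/μL. It was preincubated with test compound in DMSO (30 min, rt), then labeled with MB064 (250 nM) or FP-TAMRA (500 nM) for 15 min at rt. Samples ran on 10% SDS-PAGE; fluorescence was normalized to Coomassie staining.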

[6] = target: T5, PLAAT2 (Homo sapiens, UniProt Q9NWW9)
T5 sequence (Q9NWW9 1-162): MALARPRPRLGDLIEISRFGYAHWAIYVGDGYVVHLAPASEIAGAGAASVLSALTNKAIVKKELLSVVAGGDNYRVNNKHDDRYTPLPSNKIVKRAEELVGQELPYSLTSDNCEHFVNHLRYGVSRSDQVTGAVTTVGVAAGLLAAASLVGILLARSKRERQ
Method in brief: as §1

[7] = target: T6, mDAGLβ (Mus musculus, UniProt Q91WC9); experiment: gel-based ABPP, mouse brain membrane proteome; conditions: 10 μM
T6 sequence (Q91WC9 1-669): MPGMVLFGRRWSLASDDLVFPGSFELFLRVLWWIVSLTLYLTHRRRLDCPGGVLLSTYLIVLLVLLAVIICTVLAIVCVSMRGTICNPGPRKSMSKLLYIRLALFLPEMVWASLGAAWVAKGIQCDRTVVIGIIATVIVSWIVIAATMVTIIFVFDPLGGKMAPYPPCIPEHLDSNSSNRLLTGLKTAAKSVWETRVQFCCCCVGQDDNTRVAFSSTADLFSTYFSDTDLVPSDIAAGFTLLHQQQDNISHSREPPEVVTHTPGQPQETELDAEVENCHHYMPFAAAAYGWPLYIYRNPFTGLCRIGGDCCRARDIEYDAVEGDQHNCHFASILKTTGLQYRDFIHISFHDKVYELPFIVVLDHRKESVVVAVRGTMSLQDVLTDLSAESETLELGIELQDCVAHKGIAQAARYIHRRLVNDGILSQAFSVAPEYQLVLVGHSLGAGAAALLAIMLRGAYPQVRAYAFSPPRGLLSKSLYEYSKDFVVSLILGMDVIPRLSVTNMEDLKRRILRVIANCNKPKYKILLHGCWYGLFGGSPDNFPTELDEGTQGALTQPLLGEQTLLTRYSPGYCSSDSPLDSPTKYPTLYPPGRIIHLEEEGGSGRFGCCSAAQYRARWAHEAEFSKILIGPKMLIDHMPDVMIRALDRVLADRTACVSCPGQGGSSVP
Method in brief: as §2

Sequence of hNAPE-PLD (Q6IQ20 whole entry): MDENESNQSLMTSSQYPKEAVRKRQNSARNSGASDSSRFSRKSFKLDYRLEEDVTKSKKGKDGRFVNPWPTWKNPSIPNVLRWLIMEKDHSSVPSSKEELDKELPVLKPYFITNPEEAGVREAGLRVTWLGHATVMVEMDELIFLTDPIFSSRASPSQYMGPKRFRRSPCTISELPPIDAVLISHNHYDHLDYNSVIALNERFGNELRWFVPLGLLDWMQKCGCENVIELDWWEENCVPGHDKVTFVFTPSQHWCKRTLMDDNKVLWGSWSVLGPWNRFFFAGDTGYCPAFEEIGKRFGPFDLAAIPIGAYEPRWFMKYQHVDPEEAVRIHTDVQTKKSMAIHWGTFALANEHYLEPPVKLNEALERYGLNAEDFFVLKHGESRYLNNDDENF

inhibition of MAGL (in words) [1]: not inhibited
inhibition of NAPE-PLD (in words) [2]: not inhibited
higher potency for PLAAT5 than initial hit [3]: 10 fold
increase in activity/potency for PLAAT4 compared to 25 [4]: 10 fold
inhibition of FAAH (in words) [5]: not inhibited
higher potency for PLAAT2 than initial hit [6]: 10 fold
increase in activity/potency for PLAAT2 compared to 25 [6]: 10 fold
inhibition of DAGLβ (in words) [7]: not inhibited
SMILES: O=C(CCCc1ccccc1)C(=O)NCCc1ccc(Oc2ccccc2)cc1 [Compound 51, 2-Oxo-N-(4-phenoxyphenethyl)-5-phenylpentanamide]
